Test results from ChEMBL document CHEMBL2202986, “Guaianolide sesquiterpene lactones, a source to discover agents that selectively inhibit acute myelogenous leukemia stem and progenitor cells” (J Med Chem, 2012).

Experiments:
[1] = Antitumor activity against human leukemia stem/progenitor cells xenografted in NOD/SCID mouse assessed as survival rate at 100 mg/kg, po qd administered every other day total of seven doses starting from 8 weeks post grafting measured on day 85; assay type: functional
Outline: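 NOD/SCID mice were sublethally irradiated (280cGay), then 6−10 h later given primary AML M5 patient cells via tail vein in PBS. From 8 weeks postinoculation, aqueous solution was given orally at 100 mg/kg every other day for seven doses. Survival was followed, Kaplan−Meier, n = 6 per treated group and n = 7 untreated controls. Survivors at day 85 had bone marrow analysed for human CD45⁺CD33⁺ cells.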

[2] = Cytotoxicity against human HL60/A cells after 18 hrs by annexin-V labeling-based flow cytometry; assay type: functional, cell-based
[3] = Mean retention time (0 to infinity) in mouse at 100 mg/kg, iv; assay type: ADME, organism-based; set-up: dose 100 mg/kg, route intravenous; conditions: in vivo
Outline: (§1)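 Male Kunming mice (20 2 g), fasted 12 h before dosing with water available, given DMAMCL as an aqueous solution iv (n = 5). Blood was drawn from the orbital veins at set times. DMAMCL and MCL in plasma were measured, and parameters were derived by a noncompartmental model.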

[4] = Half life in mouse at 100 mg/kg, iv; assay type: ADME, organism-based; set-up: dose 100 mg/kg, route intravenous; conditions: in vivo; outline: as §1
[5] = Cmax in mouse at 150 mg/kg, po; assay type: ADME, organism-based; set-up: dose 150 mg/kg, route oral; conditions: in vivo
Outline: (§2)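 Male Kunming mice (20 2 g), fasted 12 h before dosing with water available, given DMAMCL as an aqueous solution po (n = 5). Blood was drawn from the orbital veins at set times. Plasma DMAMCL and MCL were followed, and parameters came from noncompartmental analysis.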

[6] = Toxicity in po dosed BALB/c mouse administered every day for 7 days; conditions: in vivo
[7] = test system: Mus musculus; experiment: Toxicity in BALB/c mouse assessed as pathological changes in kidney at 500 mg/kg, po administered every day for 7 days by hematoxylin-eosin staining method; conditions: in vivo, 168 h
[8] = AUC (0 to t) in mouse at 150 mg/kg, po; assay type: ADME, organism-based; set-up: dose 150 mg/kg, route oral; conditions: plasma; outline: as §2
[9] = test system: Mus musculus; experiment: Toxicity in BALB/c mouse assessed as pathological changes in lung at 1000 mg/kg, po administered as single dose by hematoxylin-eosin staining method; assay type: organism-based; set-up: dose 1000 mg/kg, route oral; conditions: in vivo
Outline: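 BALB/c mice, 16 in total (8 male, 8 female). DMAMCL was given by gavage as an aqueous solution, either 1000 mg/kg once or 500 mg/kg every day for seven doses. Controls were untreated and water-vehicle mice. Mice were killed 1 week after dosing. Heart, liver, spleen, lung and kidney were fixed in 10% neutral-buffered formalin, paraffin-embedded, cut into 3 μm sections, H&E-stained and examined microscopically for gross morphology.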

[10] = Half life in mouse at 150 mg/kg, po; assay type: ADME, organism-based; set-up: dose 150 mg/kg, route oral; conditions: in vivo; outline: as §2
[11] = Cytotoxicity against human leukemia stem/progenitor cells assessed as viable CD34+ cells at 10 uM after 18 hrs by annexin-V labeling-based flow cytometry; assay type: functional, CD34+ cell
[12] = Drug degradation in HEPES buffer at pH 7.4 assessed as release of MCL; assay type: physicochemical
Outline: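 A 20 μL aliquot of prodrug solution was added to 980 μL HEPES buffer (pH 7.4, or below 5.0) and incubated at 37 °C. Samples were withdrawn over time, and prodrug and released parent were quantified by HPLC (mean, SD, n = 4).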

[13] = Toxicity in po dosed BALB/c mouse administered as single dose; assay type: organism-based; conditions: in vivo
Outline: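 Oral gavage of aqueous solution at a single dose of 1000 mg/kg. Untreated and water-vehicle mice served as controls; 16 mice in total (8 male/8 female). Mice were sacrificed 1 week after dosing. Heart, liver, spleen, lung and kidney were formalin-fixed, paraffin-embedded, sectioned at 3 μm, H&E-stained, and examined for gross morphology.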

[14] = AUC (0 to infinity) in mouse at 100 mg/kg, iv; assay type: ADME, organism-based; set-up: time infinity, dose 100 mg/kg, route intravenous; conditions: plasma; outline: as §1
[15] = Antitumor activity against mixed-lineage human leukemia cells xenografted in NOD/SCID mouse assessed as reduction of CD45+CD33+ cells in bone marrow at 100 mg/kg, po qd administered every other day total of seven doses starting from 8 weeks post grafting measured on day 35 (reference value: 9.8 %); assay type: functional, Leukemia cell; set-up: scale not given: the % may be the effect or the level left
[16] = test system: Mus musculus; experiment: Toxicity in BALB/c mouse assessed as pathological changes in heart at 1000 mg/kg, po administered as single dose by hematoxylin-eosin staining method; assay type: organism-based; set-up: dose 1000 mg/kg, route oral; conditions: in vivo
Outline: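 BALB/c mice (16 in total, 8 male/8 female) were given aqueous DMAMCL by gavage as a single 1000 mg/kg dose or 500 mg/kg daily for seven doses. Water-only and untreated mice served as controls. One week later, tissues were fixed in 10% neutral-buffered formalin, embedded in paraffin, cut into 3 μm sections, stained with H&E and examined microscopically.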

[17] = Total clearance in mouse at 100 mg/kg, iv; assay type: ADME, organism-based; set-up: dose 100 mg/kg, route intravenous; conditions: in vivo; outline: as §1
[18] = test system: Mus musculus; experiment: Toxicity in BALB/c mouse assessed as pathological changes in liver at 500 mg/kg, po administered every day for 7 days by hematoxylin-eosin staining method; conditions: in vivo, 168 h
[19] = test system: Mus musculus; experiment: Toxicity in BALB/c mouse assessed as pathological changes in lung at 500 mg/kg, po administered every day for 7 days by hematoxylin-eosin staining method; conditions: in vivo, 168 h
[20] = Total clearance in mouse at 150 mg/kg, po; assay type: ADME, organism-based; set-up: dose 150 mg/kg, route oral; conditions: in vivo; outline: as §2

Q: For `CC1=C2CC[C@@](C)(O)[C@@H]2[C@H]2OC(=O)[C@@H](CN(C)C)[C@@H]2CC1.Cl` [DIMETHYLAMINOMICHELIOLIDE HYDROCHLORIDE], which survival at 100 mg/kg [1] is on record?
A: Its survival at 100 mg/kg is 33%.

Q: And the IC50 [2]?
A: The IC50 was 21.5 µM.

Q: What about the MRT inf [3] of the same compound?
A: The MRT inf was 3.52 h.

Q: What about the half-life [4] of the same compound?
A: Its half-life is 18.9 h.

Q: What about the Cmax [5] of the same compound?
A: The Cmax was 19000 ng/mL.

Q: What about the MTD at 168 h [6] of the same compound?
A: The MTD at 168 h was 500 mg/kg.

Q: What about the Activity [7] of the same compound?
A: Its Activity is “Non-toxic”.

Q: And the AUC(0-t) [8]?
A: Its AUC(0-t) is 49600 ng·h/mL.

Q: And the Activity [9]?
A: The Activity was “Non-toxic”.

Q: And the half-life [10]?
A: The half-life was 9.82 h.

Q: What about the Activity [11] of the same compound?
A: Its Activity is 60.4%.

Q: And the Drug degradation [12]?
A: The Drug degradation was “Active”.

Q: What about the MTD [13] of the same compound?
A: The MTD was 1000 mg/kg.

Q: And the AUC(0-inf) [14]?
A: Its AUC(0-inf) is 44800 ng·h/mL.

Q: And the Activity [15]?
A: Its Activity is 0.14%.

Q: What about the Activity [16] of the same compound?
A: The Activity was “Non-toxic”.

Q: What about the clearance [17] of the same compound?
A: Its clearance is 37.7 mL/min/kg.

Q: What about the Activity [18] of the same compound?
A: The Activity was “Non-toxic”.

Q: What about the Activity [19] of the same compound?
A: The Activity was “Non-toxic”.

Q: What about the CL/F [20] of the same compound?
A: Its CL/F is 51.3 mL/min/kg.
